UPR XBP1 act: activators of adaptive arm of unfolded protein response (XBP1); CHO-XBP1 luciferase reporter, IRE1-XBP1 UPR activation, luminescence; percent of tunicamycin response, DMSO as zero; activation, % at 20 µM; hit rate 0.33% among 330,000;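 active = versus positive control, 20 µM dose yields 30% or more activation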;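 also: 100% = tunicamycin at 10 µg/mL and 0% = DMSO only wells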
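Signal: luciferase luminescence; Assay system: CHO-XBP1 luciferase reporter cells; Amount: one thousand reporter cells per well; Dosing: 20 µM single concentration, DMSO 1%; Benchmarks: high control tunicamycin 10 µg/mL final, low control DMSO vehicle only; Schedule: 6 h compound exposure at 37 °C, 5% CO2; Evaluation: percent activation relative to tunicamycin reference.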
CHOP UPR activ: apoptotic UPR (CHOP) activation; CHO-CHOP luciferase reporter, luminescence; percent of tunicamycin response over DMSO baseline; activation, % at 10 µM; hit rate 0.34% among 330,000; AID 449763;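 active = at 10 µM dose, activation of 40% or more, normalized to positive control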;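 also: 100% = tunicamycin at 10 µg/mL and 0% = DMSO alone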
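System: CHO-CHOP luciferase reporter cell line | Buffer or medium: F12 medium containing 10% fetal bovine serum | Doses: One dose, 10 µM in 0.5% DMSO | Times: 6 h compound exposure at 37 °C after overnight seeding | Signal: Luciferase luminescence | Read-out: % activation vs tunicamycin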
CHOP inh: CHOP inhibition in unfolded protein response. hit rate 3.8% among 220,000. inhibition, % at 10 µM. AID 2732. CHO-K1 CHOP-promoter luciferase, tunicamycin-induced, 15-18 h;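 active = compounds that reduced the stress-induced luciferase reporter signal by more than about 70% of percent inhibition, limit read from the data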;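 also: 0% = tunicamycin plus vehicle and 100% = wells without tunicamycin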
Lipid droplet: hepatic lipid droplet formation modulation; AID 1656; inhibition, % at 6.5 µM; AML12 mouse hepatocytes, oleate lipid droplets, BODIPY imaging; hit rate 0.4% among 240,000;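 active = lipid droplet intensity inhibited by at least 50%, with more than 500 cells counted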
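System: AML12 hepatocytes (mouse). Probe or stimulus: oleic acid at 100 µM to induce lipid droplet formation. Times: overnight treatment with compound plus oleate. Detection: Image-based BODIPY and DAPI two-channel analysis. Evaluation: percent inhibition of filter-corrected integrated lipid droplet intensity per well.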
ANO1 activ: activates or potentiates the mouse TMEM16A chloride channel. Q8BHY3. HEK293 TMEM16A/YFP-H148Q/I152L, iodide quench fluorescence; active compounds read low. B-score at 10 µM. hit rate 0.3% among 340,000;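 active = fluorescence-ratio B-score plate-corrected deviation score at least 3 library SD below zero, with starting fluorescence score within 5 deviations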;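 also: channel opened by trigger with iodide after compound preincubation; score built on the fluorescence ratio of max minus min over baseline; more negative score means more quench and so TMEM16A activation or potentiation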
TMEM16A inh: inhibitors of mouse TMEM16A calcium-activated chloride channel; Q8BHY3; HEK293 TMEM16A/YFP iodide influx fluorescence, ionomycin; normalized B-score (activity score, 25-100; higher = stronger inhibition) at 10 µM; hit rate 1.2% among 310,000; AID 588511;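 active = ratio plate-corrected score three or more library SD toward inhibition, starting fluorescence score within five deviations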;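 also: score derived from kinetic fluorescence span divided by baseline fluorescence per well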
* marks the source's active call; other numbers are inactive results; i = inactive; · = not tested or not shown. A selection: hits, their analogues and other compounds. The true share with any hit is near 4.2%.

SMILES	UPR XBP1 act	CHOP UPR activ	CHOP inh	Lipid droplet	ANO1 activ	TMEM16A inh
O=C(O)c1ccccc1-c1nc2ccccc2[nH]1	-1	3	-18	14	i	i
CCc1nnc(SCC(=O)NC2CCCC2)nc1CC	0	-2	74*	·	i	i
O=C(CCCN1C(=O)/C(=C/c2ccccc2Cl)SC1=S)NNC(=O)c1ccc(Cl)cc1	-6	-7	93*	-8	i	i
CCOc1cc(/C=N/Nc2cccc(C(=O)O)c2)ccc1OC(=O)c1ccccc1	-8	-8	92*	1	i	·
CCCc1nnc(SCC(=O)N2CCCCC2C)n1CC1CCCO1 (centres undefined)	·	·	-1	·	i	25*
COc1ccccc1/C=C1\CCCC2=C1Nc1nnnn1C2c1ccccc1OC (centres undefined)	·	·	84*	-1	i	i
COc1ccc(C2=NC(=O)/C(=C\c3cc(OC)c(OC)c(OC)c3)O2)cc1	·	·	89*	-2	i	i
CCOc1ccc(NC(=O)Nc2cc(C(C)C)ccc2C)cc1	-1	0	93*	15	i	·
COc1ccc(NC(C)=O)cc1NC(=O)CN1CCN(S(=O)(=O)c2ccc(C(C)C)cc2)CC1	-2	-3	73*	·	i	i
COc1ccc(OC)c2sc(N(CCN(C)C)C(=O)c3cc(Cl)sc3Cl)nc12	2	-1	2	-4	i	i
COc1ccc(NC(=O)CN(C)C(=O)CCCc2nc3ccccc3c(=O)[nH]2)cc1	-2	2	·	·	i	i
Cc1cc(C)cc(NC(=O)C(OC(=O)c2sccc2C)c2ccccc2)c1 (centres undefined)	-1	4	6	7	i	i
CC(=O)Nc1ccc(S(=O)(=O)Nc2cccc3cccnc23)cc1	0	-1	·	-11	i	i
CCCCn1c(N)c(N(CCC(C)C)C(=O)C2CC(=O)N(CCc3ccc(OC)c(OC)c3)C2)c(=O)[nH]c1=O (centres undefined)	-4	0	·	·	i	i
COc1ccc(NC(=S)NCc2ccc(F)cc2)cc1	-1	1	·	-3	i	i
CC1=CN2C(=N)/C(=C/c3ccc(Sc4ccc(Cl)cc4)o3)C(=O)N=C2S1	0	6	77*	-6	i	i
O=C(CSc1ncnc2c1oc1ccccc12)Nc1cccc(Cl)c1	1	2	66	·	i	i
CC(=O)N/C(=C\c1ccccc1)C(=O)OC(C)C(=O)Nc1ccccc1F (centres undefined)	-1	0	·	·	i	·
Cc1ccc2nc(N3CCN(Cc4nnnn4Cc4ccccc4)CC3)c(C#N)cc2c1	-3	0	92*	2	·	i
CC1OC(OC2C(CO)OC(OCC3OC(OC(=O)[C@@]45CCC(C)(C)C[C@@H]4C4=CC[C@@H]6[C@@]7(C)CCC(OC8OCC(O)C(O)C8OC8OC(C)C(O)C(O)C8O)[C@@](C)(CO)C7CC[C@@]6(C)[C@]4(C)CC5)C(O)C(O)C3O)C(O)C2O)C(O)C(O)C1O (some centres undefined)	·	·	·	·	i	·
CCc1ccc(Nc2n[n+](-c3ccccc3)c(-c3c(Cl)cccc3Cl)s2)cc1	10	14	·	-12	-8.1*	100*
Cc1cc(C)c2c(=O)n(CC(=O)NC3CCCC3)sc2n1	-2	4	6	1	i	i
CCOC(=O)c1ccc(N2CCN(c3ccccc3F)CC2)c(NC(=O)Nc2cccc(OC)c2)c1	-1	8	35	57*	i	i
CCC(CC)C(=O)Oc1c(Sc2ccccc2[N+](=O)[O-])c(C)nn1C(C)(C)C	0	1	41	-49	-10*	i
O=C(Nc1cc(-c2ccccc2)sc1C(=O)O)c1cccc(F)c1	-4	1	·	-10	i	100*
SMILES	UPR XBP1 act	CHOP UPR activ	CHOP inh	Lipid droplet	ANO1 activ	TMEM16A inh
O=C(NC(=S)N1CCN(c2ccc([N+](=O)[O-])cc2)CC1)c1ccccc1F	2	-3	-25	24	i	i
O=C(Nc1ccc2c(c1)C(=O)c1ccccc1-2)c1ccccc1	·	·	·	·	i	·
Cc1ccc(S(=O)(=O)N(C)C)cc1NC(=O)COC(=O)c1ccc2c(=O)n3c(nc2c1)CCC3	0	0	·	·	i	i
COc1ccc([C@H]2CC(=O)C=C(c3cc(C=O)ccc3OC)C2)cc1	1	2	·	·	i	·
CCCN(CC(=O)Nc1ccc(Cl)cc1Cl)C(=O)CC(NC(C)=O)c1ccccc1 (centres undefined)	-4	1	·	-10	i	i
Cc1cc(C)nc(N2CCCC(C(=O)NCc3cccc(C(F)(F)F)c3)C2)n1 (centres undefined)	-1	-1	83*	·	i	i
CC(=O)c1cccc(NCC(=O)Nc2cc(S(=O)(=O)N3CCCCC3)ccc2C)c1	0	2	·	-36	i	i
CCCOc1ccc(CC(=O)N/N=C\c2ccc(F)cc2)cc1	-6	0	·	·	i	i
COc1ccc(CCNC(=O)CN2CCN(c3cccc(C(F)(F)F)c3)CC2)cc1	-1	-2	86*	4	i	i
CCc1ccc(OCC(=O)Nc2ccncc2)cc1	-3	0	·	9	i	i
C=CCOc1ccc(CN(C)C(=O)CNC(=O)c2ccc(-c3ccccc3)cc2)cc1	0	5	·	-8	i	25*
CCCCNc1c(-c2ccc(SC(C)CC)cc2)nc2ccccn12 (centres undefined)	5	21	·	·	i	100*
Cc1ccc(C(=O)NCCSCc2ccc(Cl)cc2Cl)cc1[N+](=O)[O-]	-2	0	21	-5	i	i
COc1cc(/C=N/NC(=O)c2ccncc2)ccc1OC(=O)c1cc(OC)c(OC)c(OC)c1	0	0	·	-2	i	i
C=CCn1c(SCC(=O)c2[nH]c(C)c(C(=O)OCC)c2C)nc2scc(-c3ccc(OC)cc3)c2c1=O	·	·	65	-27	i	·
CC1=CCC2COC(c3ccc[n+](Cc4ccccc4)c3)C1C2 (centres undefined)	-3	0	-15	-7	i	i
Oc1ccc(F)c2cccnc12	6	5	72*	-3	i	i
COc1ccc(-c2nc3ccccc3n2Cc2ccccc2)cc1	-2	-1	27	4	i	i
COc1ccc(NS(=O)(=O)c2ccc(-n3nnc4ccccc43)c([N+](=O)[O-])c2)cc1	-1	1	19	-3	i	25*
COc1ccc(C)cc1Nc1n[n+](-c2ccccc2)c(-c2c(Cl)cccc2Cl)s1	5	11	·	·	·	100*
